Data as given in ChEMBL document CHEMBL4715787, “Radiofluorinated N-Octanoyl Dopamine ([F]F-NOD) as a Tool To Study Tissue Distribution and Elimination of NOD in Vitro and in Vivo” (J Med Chem, 2016).
The source made the active and inactive calls. The calls are words filed in the database; no cut-off is given here.

Key:
[1] = Drug distribution in Lewis rat liver assessed as standard uptake value at 4.8 to 13.2 MBq measured at 8 min by PET imaging analysis; format: ADME, tissue-based; conditions: in vivo, dose 4.8-13.2 MBq
[2] = Metabolic stability of compound in rat plasma assessed as radiochemical purity measured after 120 mins by radio-HPLC analysis; format: ADME, cell-free; conditions: read-out: Stabilty
Procedure, shortened: (§1)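 18F tracer in PBS/3% EtOH (100 µL) shaken with rat plasma (200 µL) at 37 °C for 120 min. Samples at 30, 60, 120 min deproteinized with equal volume acetonitrile at 0 °C; supernatant analysed by radio-TLC and radio-HPLC for radiochemical purity and recovery.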

[3] = Drug transport in HUVEC assessed as cell association incubated for 120 mins by HPLC analysis; format: ADME, tissue-based; conditions: human, 2 h, in the assay text read “by gamma counting” for “by HPLC analysis”
Procedure, shortened: (§2)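 HUVEC incubated with ~450 kBq 18F tracer per well in 1 mL medium at 37 °C, normal atmosphere, for up to 120 min. Supernatant collected, cells washed 3× with PBS, lysed and scraped for gamma counting; associated activity expressed as % of applied dose. Lysate extracts analysed by radio-HPLC; three independent experiments, mean ± SD.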

[4] = Drug distribution in Lewis rat kidney assessed as standard uptake value at 4.8 to 13.2 MBq observed between 5 to 10 mins by PET imaging analysis; format: ADME, tissue-based; conditions: in vivo, dose lower 4.8 MBq, time lower 5 min, dose upper 13.2 MBq, time upper 10 min
[5] = Drug distribution in Lewis rat bladder at 4.8 to 13.2 MBq measured within 30 mins by PET imaging; format: ADME, tissue-based, Urinary bladder; conditions: in vivo, 0.5 h, dose 4.8-13.2 MBq
[6] = Metabolic stability of compound in rat plasma assessed as compound recovery rate measured after 120 mins by radio-HPLC analysis; format: ADME, cell-free; conditions: read-out: Drug recovery; procedure, shortened: as §1
[7] = Drug distribution in Lewis rat bone assessed as standard uptake value at 4.8 to 13.2 MBq measured after 120 mins; format: ADME, tissue-based, Bone element; conditions: in vivo, 2 h, dose 4.8-13.2 MBq
[8] = Drug uptake in human HUVEC lysate extracts assessed as retention time incubated for 120 mins by HPLC analysis; format: ADME, subcellular; conditions: 2 h; procedure, shortened: as §2
[9] = Drug accumulation in Lewis rat bone at 4.8 to 13.2 MBq measured after 60 mins by PET imaging analysis; format: ADME, tissue-based, Bone element; conditions: in vivo, 1 h, dose 4.8-13.2 MBq
[10] = Drug distribution in Lewis rat bladder assessed as standard uptake value at 4.8 to 13.2 MBq measured after 120 mins; format: ADME, tissue-based, Urinary bladder; conditions: in vivo, 2 h, dose 4.8-13.2 MBq
[11] = Lipophilicity, log D of compound in n-octanol and phosphate buffered saline at pH 7.5 by shake flask method; format: physicochemical
Procedure, shortened: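 Shake-flask partition of the 18F tracer between n-octanol and PBS at pH 7.5, following OECD guideline; n = 3.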

[12] = tested on: HUVEC; assay: Antiinflammatory activity in HUVEC assessed as inhibition of TNFalpha-stimulated VCAM1 expression at higher concentration measured after overnight incubation by Western blot analysis; format: functional, cell-based; conditions: Homo sapiens
Procedure, shortened: (§3)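 Primary HUVEC (from fresh umbilical cord, endothelial growth medium with 2% FBS, used at 80–90% confluence) treated with compound; VCAM-1 read-out under TNFα stimulation. Lysates in Triton/deoxycholate buffer; 15 µg protein resolved on 10% SDS-PAGE, semidry-blotted to PVDF, probed overnight at 4 °C for VCAM-1 or HO-1, visualized by ECL. Blots stripped and reprobed for β-actin as loading control.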

[13] = target: Transient receptor potential cation channel subfamily V member 1 (Rattus norvegicus, UniProt O35433); assay: (§4) Activation of rat TRPV1 transfected in HEK293 cells assessed as increase in calcium influx in presence of capsaicin by FURA-2-AM dye based fluorescence assay; format: cell-based
Transient receptor potential cation channel subfamily V member 1, sequence (O35433 whole entry): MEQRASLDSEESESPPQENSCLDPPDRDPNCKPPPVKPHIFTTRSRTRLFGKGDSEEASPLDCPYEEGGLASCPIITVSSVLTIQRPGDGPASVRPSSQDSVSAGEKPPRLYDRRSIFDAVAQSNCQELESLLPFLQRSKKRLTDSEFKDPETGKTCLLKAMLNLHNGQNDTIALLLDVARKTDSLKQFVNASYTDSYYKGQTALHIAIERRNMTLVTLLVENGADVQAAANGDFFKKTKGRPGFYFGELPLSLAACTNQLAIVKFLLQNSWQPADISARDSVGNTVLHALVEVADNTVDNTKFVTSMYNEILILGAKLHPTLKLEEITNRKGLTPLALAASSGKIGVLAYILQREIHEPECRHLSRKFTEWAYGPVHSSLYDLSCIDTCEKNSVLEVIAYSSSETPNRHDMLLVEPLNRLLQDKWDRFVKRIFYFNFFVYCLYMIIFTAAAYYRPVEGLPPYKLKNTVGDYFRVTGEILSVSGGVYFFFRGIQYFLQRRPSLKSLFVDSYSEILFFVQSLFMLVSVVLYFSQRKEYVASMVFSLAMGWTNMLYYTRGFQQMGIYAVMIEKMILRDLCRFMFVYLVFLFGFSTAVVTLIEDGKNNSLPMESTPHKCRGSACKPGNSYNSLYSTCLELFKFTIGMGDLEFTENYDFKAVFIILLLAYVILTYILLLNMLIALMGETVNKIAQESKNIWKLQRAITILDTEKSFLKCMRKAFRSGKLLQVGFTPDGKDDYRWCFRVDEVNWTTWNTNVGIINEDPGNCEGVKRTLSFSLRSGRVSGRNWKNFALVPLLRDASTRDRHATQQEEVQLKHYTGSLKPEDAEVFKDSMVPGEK
Procedure, shortened: (§5)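 HEK293 transiently transfected with rat TRPV1, imaged 48 h later in HEPES-buffered extracellular solution (1.8 mM CaCl2) after 1 µM FURA-2AM loading. 340/380 nm excitation ratio at 510 nm, sampled at 0.5 Hz. Compound applied at several concentrations, then 10 µM capsaicin after washout to mark transfected cells. Peak minus baseline; each coverslip one experiment, n = 3–13; two-way ANOVA.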

[14] = target: Transient receptor potential cation channel subfamily V member 1 (Rattus norvegicus) (UniProt O35433); assay: as §4; format: cell-based; conditions: filed as activator; procedure, shortened: as §5
Transient receptor potential cation channel subfamily V member 1 (Rattus norvegicus), sequence (O35433 whole entry): as above

[15] = Redox activity of compound assessed as quenching of luminescence by horseradish peroxidase coupled luminol assay; format: physicochemical
Procedure, shortened: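 Peroxidase-luminol chemiluminescence: serial dilutions in water added to mix of 2.5 mM luminol, 0.9 mM p-coumaric acid and H2O2, with HRP; quenching read immediately on a plate reader. Expressed relative to compound-free control; at least three independent measurements per concentration; EC50 from concentration–response; ANOVA with LSD post-hoc.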

[16] = target: T1, Nuclear factor erythroid 2-related factor 2 (Homo sapiens) (UniProt Q16236); assay: Activation of NRF2 in HUVEC assessed as induction of HO1 expression at higher concentration measured after overnight incubation by Western blot analysis; format: tissue-based; conditions: filed as activator; procedure, shortened: as §3
T1 sequence (whole entry): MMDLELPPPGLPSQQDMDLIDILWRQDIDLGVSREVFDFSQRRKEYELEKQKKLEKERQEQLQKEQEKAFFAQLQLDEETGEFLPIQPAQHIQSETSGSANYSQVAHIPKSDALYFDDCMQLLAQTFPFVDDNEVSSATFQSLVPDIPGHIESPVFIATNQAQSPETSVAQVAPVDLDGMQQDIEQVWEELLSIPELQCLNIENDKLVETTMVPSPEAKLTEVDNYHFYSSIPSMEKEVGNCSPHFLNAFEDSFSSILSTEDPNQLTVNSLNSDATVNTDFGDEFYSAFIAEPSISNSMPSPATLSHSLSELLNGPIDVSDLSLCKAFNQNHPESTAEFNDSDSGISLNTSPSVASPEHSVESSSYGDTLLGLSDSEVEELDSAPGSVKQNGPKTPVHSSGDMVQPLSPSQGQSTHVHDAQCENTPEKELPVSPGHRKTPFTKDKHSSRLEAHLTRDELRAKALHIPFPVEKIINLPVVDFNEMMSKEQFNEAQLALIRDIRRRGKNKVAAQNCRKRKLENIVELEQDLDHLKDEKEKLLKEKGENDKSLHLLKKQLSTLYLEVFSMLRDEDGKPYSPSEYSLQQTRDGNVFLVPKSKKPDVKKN

[17] = tested on: HUVEC; assay: Protection against cold inflicted injury in HUVEC assessed as 25 to 100 uM pretreated for 2 hrs followed by washout and subsequent incubation for 20 hrs at 4 degC by LDH assay; format: functional, cell-based; conditions: Homo sapiens, dose 25-100 µM
[18] = target: T1, Nuclear factor erythroid 2-related factor 2 (Homo sapiens); assay: Activation of NRF2 in HUVEC assessed as induction of HO1 expression at lower concentration measured after overnight incubation by Western blot analysis; format: tissue-based; procedure, shortened: as §3
[19] = target: T2, Catechol O-methyltransferase (Homo sapiens, UniProt P21964); assay: Substrate activity at COMT (unknown origin) assessed as N-(2-Fluoro-4,5-dimethoxyphenethyl)octanamide formation in presence of cofactor SAM at 180 mins by HPLC analysis; format: ADME; conditions: 3 h
T2 sequence (P21964 whole entry): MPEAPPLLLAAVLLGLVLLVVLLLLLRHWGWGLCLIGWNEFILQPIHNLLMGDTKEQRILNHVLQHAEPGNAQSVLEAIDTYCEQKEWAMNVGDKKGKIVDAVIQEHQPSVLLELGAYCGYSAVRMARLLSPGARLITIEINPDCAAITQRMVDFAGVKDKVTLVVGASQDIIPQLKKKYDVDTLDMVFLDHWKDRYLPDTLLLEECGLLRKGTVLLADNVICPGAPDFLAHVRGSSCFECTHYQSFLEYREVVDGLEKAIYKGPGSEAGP
Procedure, shortened: (§6)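 COMT reaction for lipophilic substrates: Tris buffer pH 8.0 with MgCl2 and dithiothreitol, 10 µL Tween20, 300 nmol SAM, 300 nmol substrate (from 100 mM ethanol stock), 75 units COMT in 1% BSA, 37 °C for 2–4 h. Cooled on ice, centrifuged, CHCl3-extracted, residue in 1:1 MeCN/water analysed by HPLC against methylated references.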

[20] = tested on: HUVEC; assay: Antiinflammatory activity in HUVEC assessed as inhibition of TNFalpha-stimulated VCAM1 expression at lower concentration measured after overnight incubation by Western blot analysis; format: functional, cell-based; conditions: Homo sapiens; procedure, shortened: as §3
[21] = target: T2, Catechol O-methyltransferase; assay: Substrate activity at COMT (unknown origin) assessed as N-(4-Hydroxy-3-methoxyphenethyl)octanamide formation in presence of cofactor SAM at 180 mins by HPLC analysis; format: ADME; conditions: 3 h; procedure, shortened: as §6

Question: With `CCCCCCCC(=O)NCCc1cc(O)c(O)cc1[18F]` as the compound, how does the SUV [1] read?
Answer: 21 g/mL

Question: What about the remaining at 2 h [2] of the same compound?
Answer: ≥ 98%

Question: What about the Drug transport [3] of the same compound?
Answer: 0.14 %ID

Question: And the SUV [4]?
Answer: 8 g/mL

Question: And the Drug uptake [5]?
Answer: Active

Question: What about the remaining at 2 h [6] of the same compound?
Answer: 77%

Question: And the SUV [7]?
Answer: 9.8 g/mL

Question: And the Retention_time [8]?
Answer: 4.07 min

Question: What about the Drug uptake [9] of the same compound?
Answer: Active

Question: What about the SUV [10] of the same compound?
Answer: 38.5 g/mL

Question: What about the logD [11] of the same compound?
Answer: 3.35

Question: What does the source list for `CCCCCCCC(=O)NCCc1cc(O)c(O)cc1F`?
Answer: Activity [12]: Active; EC50 [13]: 45.9 µM; Activity [14]: Dose-dependent effect; EC50 [15]: 32.6 µM; Activity [16]: Active; Activity [17]: Active; Activity [18]: inactive; Drug metabolism [19]: Metabolite_Detected; Activity [20]: inactive

Question: For `CCCCCCCC(=O)NCCc1ccc(O)c(O)c1`, which Activity [12] is on record?
Answer: Active

Question: What about the EC50 [13] of the same compound?
Answer: 7.1 µM

Question: And the Activity [14]?
Answer: Dose-dependent effect

Question: And the EC50 [15]?
Answer: 12.1 µM

Question: And the Activity [16]?
Answer: Active

Question: And the Activity [17]?
Answer: Active

Question: And the Drug metabolism [21]?
Answer: Metabolite_Detected
